Laboratory results published in ChEMBL document CHEMBL5674869, “The Histone Methyltransferase Inhibitor A-366 Uncovers a Role for G9a/GLP in the Epigenetics of Leukemia” (PLoS One, 2015).
pEC50: −log10 of the molar value. The source made the active and inactive calls. The rule behind the calls is not given here.

Assays:
NCI-H929 = assay: Antiproliferative against human NCI-H929 cells after 5 days by Cell-Titer Glo assay; type: functional, cell-based; settings: NCI-H929, 120 h
How it was run: (§1)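 ATCC tumor lines were grown in their recommended media with 10% FBS and STR-authenticated. Cells were exposed to compound for the stated number of days. Viable cells were read by CellTiter-Glo endpoint. Inhibition was the ratio of treated to untreated wells, with cell-free wells set as 100% inhibition. The EC50 was taken from the dose response.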

NCI-H522 = assay: Antiproliferative against human NCI-H522 cells after 5 days by Cell-Titer Glo assay; type: functional, cell-based; settings: NCI-H522, 120 h; how it was run: as §1
NCI-H661 = assay: Antiproliferative against human NCI-H661 cells after 5 days by Cell-Titer Glo assay; type: functional, cell-based; settings: NCI-H661, 120 h; how it was run: as §1
LN-229 = assay: Antiproliferative against human LN-229 cells after 5 days by Cell-Titer Glo assay; type: functional, cell-based; settings: LN-229, 120 h; how it was run: as §1
[1] = biological target: T1, Histone-lysine N-methyltransferase EHMT2 (Homo sapiens) (UniProt Q96KQ7); assay: Inhibition of G9a in human PC-3 cells assessed as decrease in H3K9me2 levels after 72 hrs by Western blot analysis
T1 sequence (whole entry): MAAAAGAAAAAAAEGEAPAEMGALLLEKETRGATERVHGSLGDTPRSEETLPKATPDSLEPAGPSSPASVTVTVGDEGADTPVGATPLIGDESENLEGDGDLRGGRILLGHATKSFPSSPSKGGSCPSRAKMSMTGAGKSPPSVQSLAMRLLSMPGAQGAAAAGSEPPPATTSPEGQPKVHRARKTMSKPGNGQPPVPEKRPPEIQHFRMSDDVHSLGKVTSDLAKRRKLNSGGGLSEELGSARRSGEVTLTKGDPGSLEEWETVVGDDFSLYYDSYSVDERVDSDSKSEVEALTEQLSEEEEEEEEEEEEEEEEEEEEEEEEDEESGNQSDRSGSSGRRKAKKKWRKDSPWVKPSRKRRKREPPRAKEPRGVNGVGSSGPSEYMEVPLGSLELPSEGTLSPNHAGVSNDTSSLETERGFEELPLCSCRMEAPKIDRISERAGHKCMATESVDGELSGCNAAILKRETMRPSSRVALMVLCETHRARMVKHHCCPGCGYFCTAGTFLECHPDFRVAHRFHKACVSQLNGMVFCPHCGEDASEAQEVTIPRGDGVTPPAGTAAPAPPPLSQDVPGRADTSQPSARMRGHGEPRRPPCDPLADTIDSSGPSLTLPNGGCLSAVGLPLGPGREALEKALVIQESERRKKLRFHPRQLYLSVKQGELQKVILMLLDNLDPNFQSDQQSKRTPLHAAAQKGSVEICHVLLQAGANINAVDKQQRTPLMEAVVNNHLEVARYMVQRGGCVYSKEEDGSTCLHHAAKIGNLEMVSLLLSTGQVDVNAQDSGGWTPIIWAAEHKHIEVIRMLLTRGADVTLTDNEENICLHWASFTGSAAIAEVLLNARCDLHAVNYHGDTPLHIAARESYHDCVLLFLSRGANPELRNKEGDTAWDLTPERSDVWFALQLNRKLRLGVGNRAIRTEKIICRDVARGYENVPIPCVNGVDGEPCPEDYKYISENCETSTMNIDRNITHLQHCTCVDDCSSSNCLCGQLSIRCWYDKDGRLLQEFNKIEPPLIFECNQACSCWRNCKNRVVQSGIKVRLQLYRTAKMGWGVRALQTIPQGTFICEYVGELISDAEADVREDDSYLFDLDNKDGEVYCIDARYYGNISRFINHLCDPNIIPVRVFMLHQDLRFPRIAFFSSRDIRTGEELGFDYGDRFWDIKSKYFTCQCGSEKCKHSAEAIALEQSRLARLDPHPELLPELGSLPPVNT

[2] = biological target: T1, Histone-lysine N-methyltransferase EHMT2 (Homo sapiens); assay: Inhibition of G9a in human PC-3 cells assessed as decrease in total H3 levels at 10 uM by In cell Western assay; type: cell-based
How it was run: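 PC-3 cells (5,000/well) adhered overnight, then treated in triplicate with DMSO or compound over a concentration range for 72 h at 37 °C, 5% CO2. Cells fixed in 3% formaldehyde, blocked in 1% BSA and co-stained 4 h for H3K9me2 (1:500) and total H3 (1:1000). Fluorescent secondaries read by Odyssey: 800 nm H3K9me2, 700 nm total H3.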

NCI-H2009 = assay: Antiproliferative against human NCI-H2009 cells after 5 days by Cell-Titer Glo assay; type: functional, cell-based; settings: NCI-H2009, 120 h; how it was run: as §1
[3] = biological target: T1, Histone-lysine N-methyltransferase EHMT2 (Homo sapiens); assay: Inhibition of G9a in human MDA-MB-231 cells assessed as slight decrease in […] levels at 0.3 to 3 uM after 72 hrs by Western blot analysis; type: cell-based; settings: dose 0.3-3 µM
[4] = biological target: T1, Histone-lysine N-methyltransferase EHMT2 (Homo sapiens); assay: Inhibition of G9a in human HT-1080 cells assessed as decrease in […] levels after 2 days by AlphaLisa assay; type: cell-based; settings: time 2.0 day
How it was run: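 HT-1080 cells treated 2 days with compound over a concentration range. Viability read by CellTiter-Glo; H3K9me2 measured by AlphaLISA and normalized to viability. % inhibition calculated relative to untreated cells set as 0%.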

SK-N-MC = assay: Antiproliferative against human SK-N-MC cells after 7 days by Cell-Titer Glo assay; type: functional, cell-based; settings: 168 h; how it was run: as §1
RS4-11 = assay: Antiproliferative against human RS4-11 cells after 5 days by Cell-Titer Glo assay; type: functional, cell-based; settings: RS4-11, 120 h; how it was run: as §1
NCI-H1975 = assay: Antiproliferative against human NCI-H1975 cells after 5 days by Cell-Titer Glo assay; type: functional, cell-based; settings: NCI-H1975, 120 h; how it was run: as §1
KMS-11 = assay: Antiproliferative against human KMS-11 cells after 5 days by Cell-Titer Glo assay; type: functional, cell-based; settings: KMS-11, 120 h; how it was run: as §1
KMS-12-BM = assay: Antiproliferative against human KMS-12-BM cells after 5 days by Cell-Titer Glo assay; type: functional, cell-based; settings: 120 h; how it was run: as §1
RPMI-8226 = assay: Antiproliferative against human RPMI-8226 cells after 5 days by Cell-Titer Glo assay; type: functional, cell-based; settings: RPMI-8226, 120 h; how it was run: as §1
K562 = assay: Antiproliferative against human K562 cells after 5 days by Cell-Titer Glo assay; type: functional, cell-based; settings: K562, 120 h; how it was run: as §1
Mus musculus = assay: Decrease in H3K9me2 level in SCID/beige mouse tumor xenografted with human MV4-11 cells at 30 mg/kg/day via osmotic-mini pump for 7 days by alphaLisa assay; type: functional, organism-based; settings: Neoplasm, time 7.0 day
How it was run: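 Female SCID-beige mice, 6–8 weeks old, received 5 x 10^6 MV4;11 cells in 50% Matrigel subcutaneously in the flank. At about 200 mm3, compound was given at 30 mg/kg/day by osmotic mini-pump in 98% PEG-400/2% Tween-80. In the PK/PD arm, tumors were harvested at the stated day and H3K9me2 was measured by AlphaLISA relative to vehicle.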

SMILES | pEC50 (NCI-H929) | pEC50 (NCI-H522) | pEC50 (NCI-H661) | pEC50 (LN-229) | inhibition [1] | inhibition [2] | pEC50 (NCI-H2009) | inhibition [3] | inhibition [4] | pEC50 (SK-N-MC) | pEC50 (RS4-11) | pEC50 (NCI-H1975) | pEC50 (KMS-11) | pEC50 (KMS-12-BM) | pEC50 (RPMI-8226) | pEC50 (K562) | inhibition (Mus musculus)
COc1cc2c(NC3CCN(C(C)C)CC3)nc(C3CCCCC3)nc2cc1OCCCN1CCCC1 | 5.34 | 5.82 | 5.31 | 6.30 | Active | Active | 5.41 | Active | Active | 6.70 | 5.51 | < 5.00 | 5.40 | 5.36 | 5.29 | 5.28 | –
COc1cc2c(cc1OCCCN1CCCC1)N=C(N)C21CCC1 | < 5.00 | < 5.00 | < 5.00 | < 5.00 | Dose-Dependent Effect | inactive | < 5.00 | Active | Active | < 5.00 | < 5.00 | < 5.00 | < 5.00 | < 5.00 | < 5.00 | < 5.00 | Active
